{"source": "ChEMBL document CHEMBL3244429", "about": "“Antischistosomal effects of 5-(2,4,5-trichlorophenyl)hydantoin and related compounds” (J Med Chem, 1977)", "key": {"Schistosoma mansoni [1]": {"system": "Schistosoma mansoni", "assay": "Antischistosomal activity against Schistosoma mansoni Puerto Rican infected mouse assessed as reduction in live schistosomes at 301 mg/kg/day, through diet for 14 days", "assay_type": "functional", "conditions": "336 h", "procedure,_shortened": "(§1)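 Mice carrying a Puerto Rican strain of S. mansoni received drug mixed into a powdered diet for 14 days, with dose expressed as mg/kg per day. The read-out was the reduction in live schistosomes in the infected mice.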"}, "Schistosoma mansoni [2]": {"system": "Schistosoma mansoni", "assay": "Antischistosomal activity against Schistosoma mansoni Puerto Rican infected mouse assessed as infected mouse at 301 mg/kg/day, through diet for 14 days", "assay_type": "functional", "procedure,_shortened": "as §1"}, "Schistosoma mansoni [3]": {"system": "Schistosoma mansoni", "assay": "Antischistosomal activity against Schistosoma mansoni Puerto Rican infected mouse assessed as infected mouse at 302 mg/kg/day, through diet for 14 days", "assay_type": "functional", "procedure,_shortened": "as §1"}, "Schistosoma mansoni [4]": {"system": "Schistosoma mansoni", "assay": "Antischistosomal activity against Schistosoma mansoni Puerto Rican infected mouse assessed as reduction in live schistosomes at 302 mg/kg/day, through diet for 14 days", "assay_type": "functional", "conditions": "336 h", "procedure,_shortened": "as §1"}, "Schistosoma mansoni [5]": {"system": "Schistosoma mansoni", "assay": "Antischistosomal activity against Schistosoma mansoni Puerto Rican infected mouse assessed as infected mouse at 347 mg/kg/day, through diet for 14 days", "assay_type": "functional", "procedure,_shortened": "as §1"}, "Schistosoma mansoni [6]": {"system": "Schistosoma mansoni", "assay": "Antischistosomal activity against Schistosoma mansoni Puerto Rican infected mouse assessed as reduction in live schistosomes at 347 mg/kg/day, through diet for 14 days", "assay_type": "functional", "conditions": "336 h", "procedure,_shortened": "as §1"}, "Schistosoma mansoni [7]": {"system": "Schistosoma mansoni", "assay": "Antischistosomal activity against Schistosoma mansoni Puerto Rican infected mouse assessed as infected mouse at 396 mg/kg/day, through diet for 14 days", "assay_type": "functional", "procedure,_shortened": "as §1"}, "Schistosoma mansoni [8]": {"system": "Schistosoma mansoni", "assay": "Antischistosomal activity against Schistosoma mansoni Puerto Rican infected mouse assessed as reduction in live schistosomes at 396 mg/kg/day, through diet for 14 days", "assay_type": "functional", "conditions": "336 h", "procedure,_shortened": "as §1"}, "Schistosoma mansoni [9]": {"system": "Schistosoma mansoni", "assay": "Antischistosomal activity against Schistosoma mansoni Puerto Rican infected mouse assessed as reduction in live schistosomes at 349 mg/kg/day, through diet for 14 days", "assay_type": "functional", "conditions": "336 h", "procedure,_shortened": "as §1"}, "Schistosoma mansoni [10]": {"system": "Schistosoma mansoni", "assay": "Antischistosomal activity against Schistosoma mansoni Puerto Rican infected mouse assessed as infected mouse at 349 mg/kg/day, through diet for 14 days", "assay_type": "functional", "procedure,_shortened": "as §1"}, "Schistosoma mansoni [11]": {"system": "Schistosoma mansoni", "assay": "Antischistosomal activity against Schistosoma mansoni Puerto Rican infected mouse assessed as infected mouse at 146 mg/kg/day, through diet for 14 days", "assay_type": "functional", "procedure,_shortened": "as §1"}, "Schistosoma mansoni [12]": {"system": "Schistosoma mansoni", "assay": "Antischistosomal activity against Schistosoma mansoni Puerto Rican infected mouse assessed as reduction in live schistosomes at 146 mg/kg/day, through diet for 14 days", "assay_type": "functional", "conditions": "336 h", "procedure,_shortened": "as §1"}, "Schistosoma mansoni [13]": {"system": "Schistosoma mansoni", "assay": "Antischistosomal activity against Schistosoma mansoni Puerto Rican infected mouse assessed as reduction in live schistosomes at 298 mg/kg/day, through diet for 14 days", "assay_type": "functional", "conditions": "336 h", "procedure,_shortened": "as §1"}, "Schistosoma mansoni [14]": {"system": "Schistosoma mansoni", "assay": "Antischistosomal activity against Schistosoma mansoni Puerto Rican infected mouse assessed as infected mouse at 298 mg/kg/day, through diet for 14 days", "assay_type": "functional", "procedure,_shortened": "as §1"}, "Schistosoma mansoni [15]": {"system": "Schistosoma mansoni", "assay": "Antischistosomal activity against Schistosoma mansoni Puerto Rican infected mouse assessed as infected mouse at 329 mg/kg/day, through diet for 14 days", "assay_type": "functional", "procedure,_shortened": "as §1"}, "Schistosoma mansoni [16]": {"system": "Schistosoma mansoni", "assay": "Antischistosomal activity against Schistosoma mansoni Puerto Rican infected mouse assessed as infected mouse at 400 mg/kg/day, through gavage for 10 days", "assay_type": "functional"}, "Schistosoma mansoni [17]": {"system": "Schistosoma mansoni", "assay": "Antischistosomal activity against Schistosoma mansoni Puerto Rican infected mouse assessed as reduction in live schistosomes at 329 mg/kg/day, through diet for 14 days", "assay_type": "functional", "conditions": "336 h", "procedure,_shortened": "as §1"}, "Schistosoma mansoni [18]": {"system": "Schistosoma mansoni", "assay": "Antischistosomal activity against Schistosoma mansoni Puerto Rican infected mouse assessed as reduction in live schistosomes at 400 mg/kg/day, through gavage for 10 days", "assay_type": "functional", "conditions": "po, 240 h"}, "Schistosoma mansoni [19]": {"system": "Schistosoma mansoni", "assay": "Antischistosomal activity against Schistosoma mansoni infected rhesus monkey assessed as temporary egg suppression at 200 mg/kg/day, through gavage for 10 days", "assay_type": "functional, organism-based", "procedure,_shortened": "(§2)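 S. mansoni-infected rhesus monkeys were dosed daily by gavage. Assessment was by egg output over time (temporary suppression) and by the number of live and dead worms remaining in the treated animal.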"}, "Schistosoma mansoni [20]": {"system": "Schistosoma mansoni", "assay": "Antischistosomal activity against Schistosoma mansoni infected rhesus monkey assessed as removal of all worms at 200 mg/kg/day, through gavage for 5 to 10 days", "assay_type": "functional, organism-based", "procedure,_shortened": "as §2"}, "Schistosoma mansoni [21]": {"system": "Schistosoma mansoni", "assay": "Antischistosomal activity against Schistosoma mansoni Puerto Rican infected mouse assessed as reduction in live schistosomes at 78 mg/kg/day, through diet for 14 days", "assay_type": "functional", "conditions": "336 h", "procedure,_shortened": "as §1"}, "[22]": {"assay": "Toxicity in mouse po dosed through diet for 14 days", "assay_type": "organism-based", "conditions": "in vivo", "procedure,_shortened": "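Mice infected with a Puerto Rican strain of *Schistosoma mansoni*; drug mixed into a powdered diet and fed orally for 14 days; doses expressed as mg/kg per day.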"}, "Schistosoma mansoni [23]": {"system": "Schistosoma mansoni", "assay": "Antischistosomal activity against Schistosoma mansoni Puerto Rican infected mouse assessed as infected mouse at 78 mg/kg/day, through diet for 14 days", "assay_type": "functional", "procedure,_shortened": "as §1"}, "Schistosoma mansoni [24]": {"system": "Schistosoma mansoni", "assay": "Antischistosomal activity against Schistosoma mansoni Puerto Rican infected mouse assessed as infected mouse at 265 mg/kg/day, through diet for 14 days", "assay_type": "functional", "procedure,_shortened": "as §1"}, "Schistosoma mansoni [25]": {"system": "Schistosoma mansoni", "assay": "Antischistosomal activity against Schistosoma mansoni Puerto Rican infected mouse assessed as reduction in live schistosomes at 265 mg/kg/day, through diet for 14 days", "assay_type": "functional", "conditions": "336 h", "procedure,_shortened": "as §1"}}, "note": "The source made the active and inactive calls. The calls are words filed in the database; no cut-off is given here."}
{"compound": "CC1(c2ccc(Cl)cc2Cl)NC(=O)NC1=O", "note": "(stereo not given)", "values": [{"measurement": "inhibition in vivo at 301 mg/kg/day", "setting": "Schistosoma mansoni [1]", "result": 8, "unit": "%"}, {"measurement": "Activity", "setting": "Schistosoma mansoni [2]", "result": 100, "unit": "%"}]}
{"compound": "O=C1NC(=O)C(c2ccc(Cl)cc2Cl)N1", "note": "(stereo not given)", "values": [{"measurement": "Activity", "setting": "Schistosoma mansoni [3]", "result": 100, "unit": "%"}, {"measurement": "inhibition in vivo at 302 mg/kg/day", "setting": "Schistosoma mansoni [4]", "result": 36, "unit": "%"}]}
{"compound": "O=C1NC(=O)C(c2c(Cl)cccc2Cl)N1", "note": "(stereo not given)", "values": [{"measurement": "Activity", "setting": "Schistosoma mansoni [5]", "result": 100, "unit": "%"}, {"measurement": "inhibition in vivo at 347 mg/kg/day", "setting": "Schistosoma mansoni [6]", "result": 2, "unit": "%"}]}
{"compound": "CN1C(=O)NC(=O)C1c1cc(Cl)c(Cl)cc1Cl", "note": "(stereo not given)", "values": [{"measurement": "Activity", "setting": "Schistosoma mansoni [7]", "result": 83, "unit": "%"}, {"measurement": "inhibition in vivo at 396 mg/kg/day", "setting": "Schistosoma mansoni [8]", "result": 71, "unit": "%"}]}
{"compound": "Cc1cc(Cl)c(Cl)cc1C1(C)NC(=O)NC1=O", "note": "(stereo not given)", "values": [{"measurement": "inhibition in vivo at 349 mg/kg/day", "setting": "Schistosoma mansoni [9]", "result": 48, "unit": "%"}, {"measurement": "Activity", "setting": "Schistosoma mansoni [10]", "result": 100, "unit": "%"}]}
{"compound": "O=C1NC(c2cc(Cl)c(Cl)cc2Cl)C(=O)N1CO", "note": "(stereo not given)", "values": [{"measurement": "Activity", "setting": "Schistosoma mansoni [11]", "result": 100, "unit": "%"}, {"measurement": "inhibition in vivo at 146 mg/kg/day", "setting": "Schistosoma mansoni [12]", "result": 0, "unit": "%"}]}
{"compound": "CC1(c2cccc([N+](=O)[O-])c2)NC(=O)NC1=O", "note": "(stereo not given)", "values": [{"measurement": "inhibition in vivo at 298 mg/kg/day", "setting": "Schistosoma mansoni [13]", "result": 0, "unit": "%"}, {"measurement": "Activity", "setting": "Schistosoma mansoni [14]", "result": 100, "unit": "%"}]}
{"compound": "O=C1NC(=O)C(c2cc(Cl)c(Cl)cc2Cl)N1", "note": "(stereo not given) [listing 1 of 2 here]", "values": [{"measurement": "Activity", "setting": "Schistosoma mansoni [15]", "result": 67, "unit": "%"}, {"measurement": "Activity", "setting": "Schistosoma mansoni [16]", "result": 100, "unit": "%"}, {"measurement": "inhibition in vivo at 329 mg/kg/day", "setting": "Schistosoma mansoni [17]", "result": 80, "unit": "%"}, {"measurement": "inhibition in vivo at 400 mg/kg/day", "setting": "Schistosoma mansoni [18]", "result": 0, "unit": "%"}]}
{"compound": "O=C1NC(=O)C(c2cc(Cl)c(Cl)cc2Cl)N1", "note": "(stereo not given) [listing 2 of 2 here]", "values": [{"measurement": "inhibition", "setting": "Schistosoma mansoni [19]", "result": "Dose-dependent effect"}, {"measurement": "inhibition", "setting": "Schistosoma mansoni [20]", "result": "Active"}]}
{"compound": "CN(C)CCCN1C(=O)NC(c2cc(Cl)c(Cl)cc2Cl)C1=O", "note": "(stereo not given)", "values": [{"measurement": "inhibition in vivo at 78 mg/kg/day", "setting": "Schistosoma mansoni [21]", "result": 0, "unit": "%"}, {"measurement": "MTD at 336 h", "setting": "[22]", "result": 78, "unit": "mg/kg"}, {"measurement": "Activity", "setting": "Schistosoma mansoni [23]", "result": 100, "unit": "%"}]}
{"compound": "CN1C(=O)NC(c2cc(Cl)c(Cl)cc2Cl)C1=O", "note": "(stereo not given)", "values": [{"measurement": "Activity", "setting": "Schistosoma mansoni [24]", "result": 33, "unit": "%"}, {"measurement": "inhibition in vivo at 265 mg/kg/day", "setting": "Schistosoma mansoni [25]", "result": 83, "unit": "%"}]}
